Among the targets are CSP23 (Caulobacter vibrioides, UniProt A0A0H3CCM2, K168A); CSP29 (Caulobacter vibrioides, UniProt A0A0H3CCM2, DEL158/K168R); CSP30 (Caulobacter vibrioides, UniProt A0A0H3CCM2, DEL159/K168R); CSP6 (Caulobacter vibrioides, UniProt A0A0H3CCM2, K168R); CSP21 (Caulobacter vibrioides, UniProt A0A0H3CCM2, K168R/P166A); CSP14 (Caulobacter vibrioides, UniProt A0A0H3CCM2, K168R/N159A); CSP18 (Caulobacter vibrioides, UniProt A0A0H3CCM2, K168R/Y163A); CSP12 (Caulobacter vibrioides, UniProt A0A0H3CCM2, K168R/R157A); CSP7 (Caulobacter vibrioides, UniProt A0A0H3CCM2, K168R); CSP15 (Caulobacter vibrioides, UniProt A0A0H3CCM2, K168R/S160A); CSP26 (Caulobacter vibrioides, UniProt A0A0H3CCM2, A171L/K168R); H6-MBP-CSP2 (Caulobacter vibrioides, UniProt A0A0H3CCM2, K168R); CSP20 (Caulobacter vibrioides, UniProt A0A0H3CCM2, G165A/K168R); CSP10 (Caulobacter vibrioides, UniProt A0A0H3CCM2, K168R/R155A); CSP32 (Caulobacter vibrioides, UniProt A0A0H3CCM2, DEL161/K168R); CSP16 (Caulobacter vibrioides, UniProt A0A0H3CCM2, A161L/K168R); CSP13 (Caulobacter vibrioides, UniProt A0A0H3CCM2, F158A/K168R); CSP11 (Caulobacter vibrioides, UniProt A0A0H3CCM2, K168R/R156A); CSP2 (Caulobacter vibrioides, UniProt A0A0H3CCM2, K168R); CSP9 (Caulobacter vibrioides, UniProt A0A0H3CCM2, D154A/K168R); CSP28 (Caulobacter vibrioides, UniProt A0A0H3CCM2, DEL157/K168R); CSP27 (Caulobacter vibrioides, UniProt A0A0H3CCM2, D172A/K168R); CSP4 (Caulobacter vibrioides, UniProt A0A0H3CCM2, K168R); CSP3 (Caulobacter vibrioides, UniProt A0A0H3CCM2, K168R); CSP31 (Caulobacter vibrioides, UniProt A0A0H3CCM2, DEL160/K168R); CSP25 (Caulobacter vibrioides, UniProt A0A0H3CCM2, K168R/K170A); CSP17 (Caulobacter vibrioides, UniProt A0A0H3CCM2, D162A/K168R); CSP19 (Caulobacter vibrioides, UniProt A0A0H3CCM2, K164A/K168R); CSP22 (Caulobacter vibrioides, UniProt A0A0H3CCM2, K168R/R167A).

Common to all, as to format: binding
For the next test, the target named is CSP1 (Caulobacter vibrioides, UniProt A0A0H3CCM2). The essentials:
(§1)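 Peptide or protein, c-di-GMP and buffer were degassed for 15 min; runs at 15 °C. Format 1: cell held about 10 µM peptide/protein and syringe about 200 µM c-di-GMP, 30 injections at 250-s spacing. Format 2 (reverse): cell held about 20 µM c-di-GMP and syringe about 100 µM peptide/protein, 18 injections at 120-s spacing. Concentrations were set by absorbance at 1-cm path.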

The test system of the next test is 3′3′-c-di-AMP. The experiment in a line: Microscale thermophoresis. The following applies: N-terminally FITC-labeled CSP4. Put shortly:
(§2)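 Binding of nucleotides to an N-terminally FITC-labelled, C-terminally amidated synthetic peptide (≥70% purity, dissolved in ultrapure water, concentration by spectrophotometry). Measured by microscale thermophoresis in standard-treated capillaries with blue-channel fluorescence, 30 s infrared heating at 50% of maximum laser power, then 5 s cooling. Buffer: 50 mM Tris·HCl pH 8.0, 100 mM NaCl, 0.1% polysorbate 20.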

A further test concerns 2′3′-cGAMP. The experiment in a line: Microscale thermophoresis. The following applies: N-terminally FITC-labeled CSP4. Put shortly:
as §2

The subject of test [1] is c-di-GMP. The test is described as follows: Microscale thermophoresis. Particulars: N-terminally FITC-labeled CSP4. Put shortly:
as §2

For the next test, the system named is 3′3′-cGAMP. The experiment in a line: Microscale thermophoresis. The following applies: N-terminally FITC-labeled CSP4. Put shortly:
as §2

The test system of a further test is GMP. The test is described as follows: Microscale thermophoresis. The following applies: N-terminally FITC-labeled CSP4. Put shortly:
as §2

Another test deals with pGpG. The test is described as follows: Microscale thermophoresis. The following applies: N-terminally FITC-labeled CSP4. Put shortly: as §2
A further test deals with GTP. The test is described as follows: Microscale thermophoresis. Particulars: N-terminally FITC-labeled CSP4. The essentials: as §2
Test [2] concerns the target c-di-GMP. The test is described as follows: Isothermal titration calorimetry. The following applies: ITC, 50 mM Tris·HCl pH 8.0, 100 mM NaCl, 15 °C; one-site model. Put shortly:
as §1

Chain of CSP2 (A0A0H3CCM2 140-174 K168R): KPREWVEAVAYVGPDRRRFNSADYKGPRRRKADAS
Chain of H6-MBP-CSP2 (A0A0H3CCM2 140-174 K168R): as above
Chain of CSP1 (A0A0H3CCM2 140-174): as the sequence (A0A0H3CCM2 140-174 K168R) above, with R29K counted along it
Chain of CSP3 (A0A0H3CCM2 144-172 K168R): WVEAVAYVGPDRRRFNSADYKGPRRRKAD

Consider `Nc1nc2c(ncn2[C@@H]2O[C@@H]3CO[P@](=O)(O)O[C@H]4[C@@H](O)[C@H](n5cnc6c(=O)[nH]c(N)nc65)O[C@@H]4CO[P@](=O)(O)O[C@H]3[C@H]2O)c(=O)[nH]1` [c-di-GMP, cyclic diguanylate (3'3'-c-di-GMP)], for which the Kd at CSP23 came out at 4800 nM; on CSP29, 1270 nM; at CSP30 it was 1250 nM; at CSP6, 1410 nM; at CSP21 it was 346 nM; on CSP14, 221 nM. Further, the Kd worked out at 4370 nM on CSP18; 782 nM on CSP12; 1710 nM on CSP7; 108 nM at CSP1; 209 nM at CSP15; 251 nM at CSP26. The equilibrium dissociation constant (Kd) turned out to be 125 nM at H6-MBP-CSP2; 7660 nM on CSP20; 1470 nM at CSP10; 338 nM at CSP32; 102 nM on CSP16; 140 nM on CSP13. Also, the equilibrium dissociation constant (Kd) at CSP11 came out at 1510 nM; at CSP2, 19 nM; at CSP9, 1750 nM; on CSP28 it was 1040 nM; on CSP27, 1720 nM; at CSP4, 177 nM. The Kd was found to be 154 nM at CSP3; 439 nM on CSP31; 273 nM at CSP25; 145 nM at CSP17; 261 nM at CSP19; 1830 nM at CSP22.

As for Ac-DRRRFNSADYKGPRRRKAD-NH2 [CSP4], the “binding of 3′3′-c-di-AMP (MST)” value with 3′3′-c-di-AMP is recorded as “none of the related nucleotides or CDNs was able to bind”. Besides, the “binding of 2′3′-cGAMP (MST)” value in the test with 2′3′-cGAMP is reported as “none of the related nucleotides or CDNs was able to bind”. In addition, the “binding of c-di-GMP (MST)” value in the test on c-di-GMP [1] is listed as “only c-di-GMP binding to CSP4 was observed”. Moreover, in the test with 3′3′-cGAMP, the “binding of 3′3′-cGAMP (MST)” value was “none of the related nucleotides or CDNs was able to bind”. For the same molecule, the “binding of GMP (MST)” value in the test on GMP is listed as “none of the related nucleotides or CDNs was able to bind”. For the same molecule, the “binding of pGpG (MST)” value in the test on pGpG is listed as “none of the related nucleotides or CDNs was able to bind”. The “binding of GTP (MST)” value in the test with GTP was “none of the related nucleotides or CDNs was able to bind”.

As for DRRRFNSADYKGPRRR [CSP8], the “Kd to c-di-GMP” value at c-di-GMP [2] is “No binding”.

As to RRRFNSADYKGPRRR [CSP5], the “Kd to c-di-GMP” value at c-di-GMP [2] is listed as “No binding”.

The values are drawn from PMC7382256 (Proceedings of the National Academy of Sciences of the …, 2020).
